Each block holds one molecule with its values, some of them ahead of it.
Experiments:
Assay type in all cases: ADME, organism-based
Conditions in all cases: in vivo
[1] = tested on: Rattus norvegicus; test: Distribution of [125I]-AC in cerebellum after intravenous administration in rat after 2hours, expressed as percent dose/gram
Summary of the method: (§1)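 Rats received the radioiodinated ligand intravenously and were killed with ether at 1 h or 2 h (six per time point). Organs and brain regions (striatum, cerebellum, thalamus, rest of brain) were sampled and counted. Uptake was calculated as percent injected dose per gram tissue, reported ± SD. The striatum/cerebellum ratio was taken from the regional uptake values.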

[2] = tested on: Rattus norvegicus; test: Distribution of [125I]AC in heart after intravenous administration in rat after 1hour, expressed as percent dose/gram; summary of the method: as §1
[3] = tested on: Rattus norvegicus; test: Distribution of [125I]-AC in heart after intravenous administration in rat after 2hours, expressed as percent dose/gram; summary of the method: as §1
[4] = tested on: Rattus norvegicus; test: Distribution of [125I]AC in rest of the brain after intravenous administration in rat after 1hour, expressed as percent dose/gram; summary of the method: as §1
[5] = tested on: Rattus norvegicus; test: Distribution of [125I]AC in rest of the brain after intravenous administration in rat after 2hours, expressed as percent dose/gram; summary of the method: as §1
[6] = tested on: Rattus norvegicus; test: Distribution of [125I]AC in striatum after intravenous administration in rat after 1hour, expressed as percent dose/gram; summary of the method: as §1
[7] = tested on: Rattus norvegicus; test: Distribution of [125I]-AC in thalamus after intravenous administration in rat after 1hour, expressed as percent dose/gram; summary of the method: as §1
[8] = tested on: Rattus norvegicus; test: Distribution of [125I]AC in thalamus after intravenous administration in rat after 2hours, expressed as percent dose/gram; summary of the method: as §1
[9] = tested on: Rattus norvegicus; test: Distribution of [125I]AC in blood after intravenous administration in rat after 1hour, expressed as percent dose/gram; summary of the method: as §1
[10] = tested on: Rattus norvegicus; test: Distribution of [125I]-AC in blood after intravenous administration in rat after 2hours, expressed as percent dose/gram; summary of the method: as §1
[11] = tested on: Rattus norvegicus; test: Distribution of [125I]AC in cerebellum after intravenous administration in rat after 1hour, expressed as percent dose/gram; summary of the method: as §1
[12] = species: Rattus norvegicus; test: Ratio of striatum/cerebellum distribution in rat after 1 hr; summary of the method: as §1
[13] = species: Rattus norvegicus; test: Ratio of striatum/cerebellum distribution in rat after 2 hr; summary of the method: as §1
[14] = tested on: Rattus norvegicus; test: Distribution of [125I]AC in striatum after intravenous administration in rat after 2hours, expressed as percent dose/gram; summary of the method: as §1
[15] = tested on: Rattus norvegicus; test: Distribution of [125I]Iodoclebopride in rest of the brain after intravenous administration in rat after 2hours, expressed as percent dose/gram; summary of the method: as §1
[16] = tested on: Rattus norvegicus; test: Distribution of [125I]iodoclebopride in blood after intravenous administration in rat after 1hour, expressed as percent dose/gram; summary of the method: as §1
[17] = tested on: Rattus norvegicus; test: Distribution of [125I]iodoclebopride in blood after intravenous administration in rat after 2hours, expressed as percent dose/gram; summary of the method: as §1
[18] = tested on: Rattus norvegicus; test: Distribution of [125I]iodoclebopride in cerebellum after intravenous administration in rat after 1hour, expressed as percent dose/gram; summary of the method: as §1
[19] = tested on: Rattus norvegicus; test: Distribution of [125I]iodoclebopride in cerebellum after intravenous administration in rat after 2hours, expressed as percent dose/gram; summary of the method: as §1
[20] = tested on: Rattus norvegicus; test: Distribution of [125I]iodoclebopride in heart after intravenous administration in rat after 1hour, expressed as percent dose/gram; summary of the method: as §1
[21] = tested on: Rattus norvegicus; test: Distribution of [125I]Iodoclebopride in rest of the brain after intravenous administration in rat after 1hour, expressed as percent dose/gram; summary of the method: as §1
[22] = tested on: Rattus norvegicus; test: Distribution of [125I]iodoclebopride in striatum after intravenous administration in rat after 1hour, expressed as percent dose/gram; summary of the method: as §1
[23] = tested on: Rattus norvegicus; test: Distribution of [125I]iodoclebopride in striatum after intravenous administration in rat after 2hours, expressed as percent dose/gram; summary of the method: as §1
[24] = tested on: Rattus norvegicus; test: Distribution of [125I]iodoclebopride in thalamus after intravenous administration in rat after 1hour, expressed as percent dose/gram; summary of the method: as §1
[25] = tested on: Rattus norvegicus; test: Distribution of [125I]iodoclebopride in thalamus after intravenous administration in rat after 2hours, expressed as percent dose/gram; summary of the method: as §1
[26] = tested on: Rattus norvegicus; test: Distribution of [125I]iodoclebopride in heart after intravenous administration in rat after 2hours, expressed as percent dose/gram; summary of the method: as §1

- Tissue distribution [1]: 0.23%
- Tissue distribution [2]: 0.35%
- Tissue distribution [3]: 0.3%
- Tissue distribution [4]: 0.18%
- Tissue distribution [5]: 0.16%
- Tissue distribution [6]: 0.5%
- Tissue distribution [7]: 0.27%
- Tissue distribution [8]: 0.22%
- Tissue distribution [9]: 0.33%
- Tissue distribution [10]: 0.29%
- Tissue distribution [11]: 0.26%
- Ratio [12]: 1.92
- Ratio [13]: 1.65
- Tissue distribution [14]: 0.38%
Compound: COc1cc(N)c(I)cc1C(=O)NC1CCN(Cc2ccccc2)CC1

- Tissue distribution [15]: 0.73%
- Tissue distribution [16]: 0.32%
- Tissue distribution [17]: 0.34%
- Tissue distribution [18]: 1.13%
- Tissue distribution [19]: 1.06%
- Tissue distribution [20]: 1.61%
- Tissue distribution [21]: 0.78%
- Tissue distribution [22]: 2.52%
- Tissue distribution [23]: 2.52%
- Tissue distribution [24]: 1.25%
- Tissue distribution [25]: 1.12%
- Ratio [12]: 2.23
- Ratio [13]: 2.37
- Tissue distribution [26]: 1.34%
Compound: COc1cc(N=[N+]=[N-])c(I)cc1C(=O)NC1CCN(Cc2ccccc2)CC1 [IODOAZIDOCLEBOPRIDE]

— ChEMBL document CHEMBL1122967 (J Med Chem, 1985)
